# High-throughput results deposited in PubChem BioAssay by several laboratories.
# Sampled rows, rich in hits. Any-hit rate of the full collection: about 1.9%.
# Rtt109 HAT inh = inhibitors of C. albicans Rtt109/Vps75 HAT, primary screen, biochemical, ThioGlo CoA-SH fluorescence, plate reader | Histone acetyltransferase RTT109 (Candida albicans (strain SC5314 / ATCC MYA-2876)), … | purified Rtt109/Vps75, 4 h | inhibition, % at 34.9 µM | 330,000 compounds, 0.16% hits;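 active = inhibition of at least 50% in every replicate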
# Target sequence (Q5AAJ8 whole entry, looked up): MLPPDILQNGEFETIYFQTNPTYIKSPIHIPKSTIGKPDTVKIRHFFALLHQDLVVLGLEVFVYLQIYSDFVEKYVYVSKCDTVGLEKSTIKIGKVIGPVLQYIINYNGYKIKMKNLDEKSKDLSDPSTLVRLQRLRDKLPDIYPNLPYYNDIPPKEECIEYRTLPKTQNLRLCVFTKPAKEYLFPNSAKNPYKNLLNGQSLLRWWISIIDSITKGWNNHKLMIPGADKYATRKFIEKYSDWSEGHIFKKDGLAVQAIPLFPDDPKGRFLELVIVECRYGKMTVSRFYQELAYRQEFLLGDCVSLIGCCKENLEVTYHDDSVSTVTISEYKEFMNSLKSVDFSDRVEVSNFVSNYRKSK
# FGF22 binding = binders of human FGF22 protein, primary screen, FGF22 synaptogenesis inhibitor project, biophysical, thermal shift, single point | Fibroblast growth factor 22 (Homo sapiens), Q9HCT0 | recombinant FGF22 thermal shift, SYPRO orange fluorescence; percent of sucrose octasulfate shift, DMSO zero | activity (Tm shift, normalised), % at 9.99 µM | 340,000 compounds, 1.5% hits;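 active = mean Tm shift, scaled 0 neutral to 100 positive control, at about 1.3% or above, every replicate too, limit read from the data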
# ARFGAP1 inh = inhibitors of rat ARFGAP1 GAP activity, primary screen, biochemical, fluorescence polarization, GDP tracer; Arfgap1-stimulated ARF1 GTP hydrolysis, GDP FP detection; inhibition, % at 16.5 µM; 360,000 compounds, 0.26% hits;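 active = inhibition above a per-plate limit, mean inhibition of low control wells plus 3 SD, cut at about 25% in these data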;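 also: 0% = DMSO wells with enzyme and 100% = wells lacking Arfgap1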
# Target sequence (Q62848 1-136 limits assumed): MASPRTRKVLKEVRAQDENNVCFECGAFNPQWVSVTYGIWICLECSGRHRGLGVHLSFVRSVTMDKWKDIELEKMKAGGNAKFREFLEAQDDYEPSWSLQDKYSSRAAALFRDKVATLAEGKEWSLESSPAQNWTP
#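 Assay system: Rat Arfgap1 GAP domain (His6, aa 1-136), purified enzyme | Buffer or medium: HEPES 25 mM pH 7.5, NaCl 150 mM, MgCl2, DTT | Schedule: GTP hydrolysis reaction 2 h at 25 °C | Signal: FP of antibody-bound GDP Alexa 633 tracer, ex 620/em 688 nm | Measure: Percent inhibition of Arfgap1-stimulated GTP hydrolysis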
# Efflux pump mplx = inhibitors of Candida efflux pumps in yeast, primary screen, S. cerevisiae, Nile Red, multiplex; AID 485275, 2010; 330,000 compounds, 0.44% hits; S. cerevisiae Candida pump triplex; inhibition, % at 10 µM;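 active = plate passing quality check with inhibition over a set limit, or well fluorescence over plate mean plus 4 SD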;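 also: Nile Red retained in pooled yeast measured as flow cytometry median fluorescence; 0% = buffer negative control and 100% = Enniatin B positive control; higher means more Nile Red kept so more efflux inhibition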
# ASAP1 inh = inhibitors of human ASAP1 ArfGAP activity, primary screen, biochemical, fluorescence polarization; Arf-GAP with SH3 domain, ANK repeat and PH domain-containing protein 1 (Homo sapiens), …; ASAP1-stimulated ARF1 GTP hydrolysis, GDP FP detection; inhibition, % at 16.5 µM; 360,000 compounds, 0.19% hits; in the data active = inhibition above about 25%;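 also: 0% = vehicle with enzyme and substrate and 100% = no enzyme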
# Numbers without * were called inactive; . = not tested or not shown.
SMILES,Rtt109 HAT inh,FGF22 binding,ARFGAP1 inh,Efflux pump mplx,ASAP1 inh
Cc1ccc(C)c2sc(NC(=O)CN3C(=O)CCC3=O)nc12,12.4,43.2*,6.4,0.0,8.2
CO[C@@H]1CN(C)C(=O)c2cc(NC(=O)NC(C)C)ccc2OC[C@H](C)N(C(=O)C2CCC2)C[C@H]1C,.,0.3,.,.,.
CNC(=O)c1ccsc1NC(=O)CCS(=O)(=O)c1ccccc1,2.3,43.2*,4.8,0.0,-4.3
NC(=S)NN=C1CCSCC1,-12.8,43.1*,-5.4,.,-7.2
COc1ccc(-c2nc(CN3CCN(c4ncnc5ccccc45)CC3)c(C)o2)c(OC)c1,18.2,43.8*,8.3,-0.1,11.1
Cc1cc(-c2cc(C(=O)O)c3ccccc3n2)c(C)s1,1.4,43.5*,9.4,0.0,8.8
C/C(=N/NC(=O)CNC(=O)c1cccnc1)c1ccc(Cl)cc1,-0.1,-0.2,-3.4,0.0,-5.2
O=C(COC(=O)c1ccc(Cl)nc1)NNC(=O)c1ccc(Cl)cc1,-0.2,-0.1,-6.0,0.0,-2.5
CC(=O)Nc1ccc(Nc2cc(N3CCOCC3)c3nonc3c2[N+](=O)[O-])cc1,13.1,.,7.8,-0.2,-0.5
COc1cccc(C(C(=O)NC2CCCCC2)N(C(=O)c2cccs2)c2ccc3c(c2)OCO3)c1 (configuration not stated),18.8,44.2*,3.6,0.0,2.0
CCCNC(=O)C/C(C)=N/NC(=O)COc1ccc(C)cc1Br,-5.4,0.2,7.9,0.2,-8.9
Cc1ccc(/C=N/NC(=O)c2nnn(-c3nonc3N)c2CSc2ccccc2)o1,-3.3,42.9*,-1.7,-0.2,-8.4
O=C(CCNC(=O)c1ccc([N+](=O)[O-])cc1)Nc1ccc(N2CCOCC2)cc1N1CCOCC1,-2.9,43.1*,-3.4,-0.3,7.4
N#Cc1nc(-c2ccccc2)oc1NCCCn1ccnc1,1.8,43.1*,12.0,-0.1,-0.5
C[C@H](CO)N1C[C@H](C)[C@@H](CN(C)C(=O)NC2CCCC2)Oc2cc(-c3cccnc3)ccc2S1(=O)=O,.,-0.3,.,.,.
O=C(CSc1nnc2ccccn12)c1ccc(Cl)cc1,0.6,43.2*,1.1,0.0,6.0
COc1ccc(CN(C(=O)c2nsc(Cl)c2Cl)C(C(=O)NC2CCCC2)c2ccc(OC)cc2)cc1 (configuration not stated),6.8,43.2*,-3.4,0.8,2.4
CCOC(=O)c1nn(C)c2[nH]c(=O)n(C)c(=O)c12,-0.8,43.8*,14.5,.,-0.4
CN=C1S/C(=C\c2ccc(SC)cc2)C(=O)N1C,-4.7,-0.2,7.9,0.6,1.2
NS(=O)(=O)c1ccc(NC(=O)Nc2ccccc2)cc1,1.8,-0.2,12.0,0.0,-6.7
O=C(OCc1nnc(-c2ccccc2)o1)c1ccccc1,-1.7,43.4*,10.5,0.2,-3.8
CCOc1ccc(-n2c(N)c(C(=O)NCc3ccco3)sc2=S)cc1,7.4,.,5.2,-0.2,-5.3
COC(=O)CNC(=O)COC(=O)C(Cc1ccccc1)NC(=O)c1ccco1 (configuration not stated),-3.2,.,-5.5,0.1,-0.5
N#C/C(=C\c1ccco1)C(=O)Nc1ccc(S(N)(=O)=O)cc1,-7.1,0.3,6.8,0.4,-7.5
C[C@H]1CN([C@@H](C)CO)C(=O)c2cccc(NC(=O)C3CC3)c2O[C@H]1CN(C)Cc1ccc(C(=O)Nc2ccccc2N)cc1,.,-0.1,.,.,.
SMILES,Rtt109 HAT inh,FGF22 binding,ARFGAP1 inh,Efflux pump mplx,ASAP1 inh
CN(C)/N=C/c1ccc(Sc2ccc([N+](=O)[O-])cc2[N+](=O)[O-])o1,2.6,.,-3.1,0.0,14.8
CNC(CC(=O)c1ccc([N+](=O)[O-])cc1)C(Cl)(Cl)Cl (configuration not stated),2.6,.,.,9.4*,.
COc1ccc(S(=O)(=O)Nc2ccc3c(c2)C(=O)N([C@@H](C)CO)C[C@H](C)[C@@H](CN(C)S(=O)(=O)c2ccc(C)cc2)OCCCC[C@H](C)O3)cc1,.,0.6,.,.,.
CCC(=O)Nc1ccc(Cl)c(NC(=O)c2ccc([N+](=O)[O-])cc2)c1,11.3,0.1,-11.3,-0.1,1.2
Cc1nn(-c2ccccc2)c(N)c1N=Nc1ccccc1,-0.5,.,1.5,0.1,5.7
O=[N+]([O-])c1cc(-c2cnc3ccccc3n2)ccc1Cl,2.0,43.7*,7.5,0.0,-2.9
CCc1ccc(OCC(=O)NNC(=O)c2cnccn2)c(Br)c1,-0.2,-0.6,8.8,0.0,3.0
COc1cc(OC)cc(-n2c3nc4ccccc4nc3c3c(=O)n(CC4CCCO4)cnc32)c1 (configuration not stated),.,.,-11.6,1.1*,-4.4
COc1ccccc1NC(=O)c1cccc(N2C(=O)C3C4C=CC(C4)C3C2=O)c1 (configuration not stated),1.6,43.9*,-4.9,-0.1,-11.2
CCOCCCN1CN(Cc2ccco2)CNC1=S,-3.6,43.0*,5.3,-0.1,8.7
CC(C)NC(=O)Nc1ccc2c(c1)C(=O)N([C@H](C)CO)C[C@H](C)[C@H](CN(C)C(=O)NC(C)C)OCCCC[C@H](C)O2,.,-0.7,.,.,.
Cc1ccc2nc(SC(C)C(=O)N3CC(C)OC(C)C3)[nH]c2c1 (configuration not stated),-0.4,43.0*,-0.5,-0.1,-3.4
O=C(O)c1ccc(CNCc2cccc(Cl)c2Cl)cc1,7.9,.,-0.5,-0.3,6.1
CCN(CC)c1ccc(/C=C/C(=O)C2C(=O)C=C(C)OC2=O)cc1 (configuration not stated),3.9,0.2,-5.2,7.6*,0.9
C[C@H]1CN([C@@H](C)CO)S(=O)(=O)c2ccc(C3=CCCCC3)cc2O[C@H]1CN(C)C(=O)c1ccc(F)cc1,.,0.0,.,.,.
CC1(c2ccccc2)NC(=O)N(CC#N)C1=O (configuration not stated),-11.7,0.1,11.1,-0.4,-8.9
COc1ccc(-c2cc(C(=O)Nc3ccccc3O)c3ccccc3n2)cc1OC,2.2,0.0,0.3,-0.1,0.4
COc1ccc(CN(C)C[C@@H]2Oc3c(NS(C)(=O)=O)cccc3C(=O)N([C@H](C)CO)C[C@@H]2C)cc1,.,0.1,.,.,.
O=C(Nc1ccc2c(c1)[C@@H]1C[C@@H](CC(=O)N3CCCCC3)O[C@@H](CO)[C@@H]1O2)NC1CCCC1,.,-0.4,.,.,.
